This note sets out measurements from ChEMBL document CHEMBL1129496, “3-and 4-substituted 4H-pyrido[4,3-e]-1,2,4-thiadiazine 1,1-dioxides as potassium channel openers: synthesis, pharmacological evaluation, and structure-activity relationships” (1996).

What all share (format): functional
Assay [1] is filed under the species Rattus norvegicus. Briefly: Percentage of residual contractile response at 500 uM from isolated rat aorta.
The species entered for assay [2] is Rattus norvegicus. The experiment in a line: Residual insulin release from rat pancreatic islets at a concentration of 50 uM. The essentials:
(§1)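 Rat pancreatic islets in groups of 10 were preincubated 30 min at 37 °C in bicarbonate salt medium with 2.8 mM glucose and 0.5% dialyzed albumin, gassed with 95% O2/5% CO2. They were then incubated 90 min at 37 °C with 16.7 mM glucose plus test drug. Insulin was measured by radioimmunoassay against a rat insulin standard and reported as % residual release.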

The species entered for assay [3] is Rattus norvegicus. Briefly: Percentage of residual contractile response in isolated rat aorta; +++ indicates that a maximal vasorelaxant activity was observed at 500 uM.
The species entered for assay [4] is Rattus norvegicus. The experiment in a line: Effective dose to give 50% relaxation of KCl induced concentration. The essentials:
(§2)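 Endothelium-denuded transverse aortic rings (3-4 mm) from fed Wistar rats (250-300 g), held at 36 ± 1 °C under 95% O2/5% CO2. After 60 min equilibration they were contracted with 30 mM KCl. At the plateau (1-2 g), drug was added cumulatively until maximal relaxation or 1 mM. Isometric tension was recorded. ED50 was read graphically from each curve. Mean ± sem of 3-12 experiments.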

The species named for assay [5] is Rattus norvegicus. The experiment in a line: Effective dose concentration by the compound to give 50% relaxation of KCl induced concentration. The procedure, abridged:
as §2

The species named for assay [6] is Rattus norvegicus. The experiment in a line: Percentage residual insulin release by the compound at 1(uM from rat pancreatic islets. The settings on record: in the assay text read “10(uM” for “1(uM”. The essentials:
as §1

For assay [7], the species on record is Rattus norvegicus. The experiment in a line: Effective dose to give 50% relaxation of the KCl induced contraction. The essentials: as §2
The species named for assay [8] is Rattus norvegicus. Briefly: Percentage residual insulin release by the compound at 10 uM from rat pancreatic islets. The essentials:
as §1

For assay [9], the species on record is Rattus norvegicus. Briefly: Percentage residual insulin release by the compound at 1 uM from rat pancreatic islets. The procedure, abridged:
as §1

SMILES strings stand for the structures. The source made the active and inactive calls. The calls are words filed in the database; no cut-off is given here.

`CCCCN(C)C1=NS(=O)(=O)c2cnccc2N1` returned a Residual contractile activity in [1] of 47%. The Residual insulin secretion in assay [2] amounted to 76.1%.

As for `CC1=NS(=O)(=O)c2cnccc2N1C1CCCCCCC1`, in [3], the Residual contractile activity result was “maximal vasorelaxant activity was observed at 500 uM”. In assay [2], this compound showed a Residual insulin secretion of 90.6%. The ED50 in assay [4] is 248 µM.

As for `CC1=NS(=O)(=O)c2cnccc2N1C(C)C`, in [1], the Residual contractile activity came to 86%. This compound also came in with a Residual insulin secretion in assay [2] of 68.1%.

In the case of `CC(C)C1=NS(=O)(=O)c2cnccc2N1`, the Residual contractile activity in assay [1] was determined as 71%. The same compound registered a Residual insulin secretion in assay [2] of 79.7%.

With `O=S1(=O)NC(C2CCCC2)=Nc2ccc(Cl)cc21`, the Residual contractile activity entry in [3] is reported as “maximal vasorelaxant activity was observed at 500 uM”. Moreover, the Residual insulin secretion in assay [2] was determined as 14.1%. Moreover, the ED50 in assay [5] was determined as 2.8 µM.

Regarding `CCC(C)NC1=NS(=O)(=O)c2cnccc2N1` (stereo not given), in assay [1], the Residual contractile activity was found to be 34%. Moreover, the Residual insulin secretion in assay [2] is 9.4%; in assay [6] it was 49%.

In assay [1], `CCNC1=NS(=O)(=O)c2cnccc2N1` came in with a Residual contractile activity of 87%. The compound further registered a Residual insulin secretion in assay [2] of 59.2%.

`O=S1(=O)N=C(C2CCCC2)Nc2ccncc21`: the Residual contractile activity entry in assay [3] is “maximal vasorelaxant activity was observed at 500 uM”. Also, the Residual insulin secretion in [2] is reported as 99.3%. Also, in assay [5], the ED50 came to 257 µM.

The compound `CC1=NS(=O)(=O)c2cc(Cl)ccc2N1C` showed a Residual insulin secretion in assay [2] of 83.9%.

In turn, `O=S1(=O)N=C(NC2CCCCC2)Nc2ccncc21` showed a Residual contractile activity in [1] of 40%.

With `CCCC1=NS(=O)(=O)c2cnccc2N1`, in [1], the Residual contractile activity stood at 77%. The same compound gave a Residual insulin secretion in assay [2] of 85.1%.

On to `CC(NC1=NS(=O)(=O)c2cc(Cl)ccc2N1)C(C)(C)C` (stereo not given), for which the Residual contractile activity entry in [3] is “maximal vasorelaxant activity was observed at 500 uM”. For the same compound, the ED50 in assay [7] is 10 µM. For the same compound, the Residual insulin secretion in assay [2] was found to be 9.3%; in assay [8], 46.9%; in assay [9], 87.7%.

In the case of `CC(C)NC1=NS(=O)(=O)c2cnccc2N1C`, the Residual contractile activity in assay [1] is given as 84%. Further, the Residual insulin secretion in assay [2] was 79.4%.

With `CN1CCN(C2=NS(=O)(=O)c3cnccc3N2)CC1`, the Residual contractile activity result in assay [3] is “maximal vasorelaxant activity was observed at 500 uM”. For the same compound, the ED50 in assay [7] came out at 125 µM. For the same compound, in [2], the Residual insulin secretion was 90.6%.

`CCC(C)NC1=NS(=O)(=O)c2cnccc2N1C` (stereo not given): in assay [1], the Residual contractile activity was found to be 61%. The same compound came in with a Residual insulin secretion in [2] of 81%.

Consider `CCC1=NS(=O)(=O)c2cnccc2N1`, for which, in assay [1], the Residual contractile activity was determined as 74%. In [2], the Residual insulin secretion is on record as 90.2%.

On to `CC(NC1=NS(=O)(=O)c2cnccc2N1C)C(C)(C)C` (stereo not given), for which the Residual contractile activity in assay [1] stood at 74%. In addition, the Residual insulin secretion in assay [2] is 88.5%.

For the compound `O=S1(=O)N=C(NN2CCOCC2)Nc2ccncc21`, in assay [1], the Residual contractile activity is given as 93%. Moreover, the Residual insulin secretion in [2] was 98.8%.

As for `CC(C)C(C)NC1=NS(=O)(=O)c2cnccc2N1` (stereo not given), in assay [3], the Residual contractile activity result was “Active”. Further, the ED50 in assay [7] was 302 µM. The Residual insulin secretion in [2] is 8.6%.

Regarding `O=S1(=O)N=CNc2ccncc21`, the Residual contractile activity in assay [1] was determined as 94%. In addition, the Residual insulin secretion in assay [2] is listed as 99.5%.

Regarding `NC1=NS(=O)(=O)c2cnccc2N1`, the Residual contractile activity in assay [1] is 77%.

Regarding `CC1=NS(=O)(=O)c2cnccc2N1C1CCCCC1`, the Residual contractile activity in assay [1] is 52%. Also, in assay [2], the Residual insulin secretion was 87.9%.

Regarding `CC1=NS(=O)(=O)c2cnccc2N1`, the Residual contractile activity in assay [1] was 92%. The Residual insulin secretion in assay [2] amounted to 100.4%.

Take `CC(C)CNC1=NS(=O)(=O)c2cnccc2N1`: the Residual contractile activity result in assay [3] is “maximal vasorelaxant activity was observed at 500 uM”. The compound further registered an ED50 in assay [7] of 205 µM.

Turning to `CCCCNC1=NS(=O)(=O)c2cnccc2N1`, the Residual contractile activity in assay [1] is reported as 74%. The Residual insulin secretion in assay [8] turned out to be 82%.

As to `CC1=Nc2ccc(Cl)cc2S(=O)(=O)N1` [DIAZOXIDE], the Residual contractile activity result in [3] was “Active”. Further, the ED50 in assay [7] came to 21 µM. For the same compound, the Residual insulin secretion in assay [8] is recorded as 70%.

In the case of `CCC(C)NC1=NS(=O)(=O)c2cc(Cl)ccc2N1` (stereo not given), in assay [3], the Residual contractile activity entry is listed as “maximal vasorelaxant activity was observed at 500 uM”. The compound also showed an ED50 in assay [7] of 25 µM. The Residual insulin secretion in assay [2] turned out to be 5.5%; in assay [8], 19.9%; in assay [9], 85.4%.

For `CC(C)NC1=NS(=O)(=O)c2cnccc2N1`, the Residual contractile activity in [1] worked out at 89%. Besides, in [2], the Residual insulin secretion is given as 42.6%.

With `CC(C)(C)C1=NS(=O)(=O)c2cnccc2N1`, in assay [3], the Residual contractile activity entry is reported as “maximal vasorelaxant activity was observed at 500 uM”. In assay [2], the Residual insulin secretion is recorded as 81.1%. In [5], this compound registered an ED50 of 258 µM.

`O=S1(=O)N=C(C(F)(F)F)Nc2ccncc21` gave a Residual contractile activity in [1] of 96%. In addition, the Residual insulin secretion in [2] is reported as 90.4%.

`CC(C)C(C)NC1=NS(=O)(=O)c2cnccc2N1C` (stereo not given) returned a Residual contractile activity in assay [1] of 69%. For the same compound, the Residual insulin secretion in [2] amounted to 95.4%.

With `CC1=NS(=O)(=O)c2cnccc2N1N1C2CCCC1CC2`, in [1], the Residual contractile activity was 53%. This compound also came in with a Residual insulin secretion in [2] of 71.9%.

With `O=S1(=O)N=C(NC2CCCC2)Nc2ccncc21`, the Residual contractile activity in [1] amounted to 60%. For the same compound, the Residual insulin secretion in assay [2] turned out to be 31.6%.

For `CC(NC1=NS(=O)(=O)c2cnccc2N1)C(C)(C)C` (stereo not given), the Residual contractile activity result in assay [3] was “maximal vasorelaxant activity was observed at 500 uM”. In assay [7], this compound came in with an ED50 of 104 µM. Moreover, the Residual insulin secretion in assay [2] is reported as 10.3%; in assay [8], 41%; in assay [9], 70%.

On to `CC1=NS(=O)(=O)c2cnccc2N1C`, for which the Residual contractile activity in [1] was 94%. The same compound yielded a Residual insulin secretion in assay [2] of 109%.

In assay [1], `CC1=NS(=O)(=O)c2cnccc2N1N1CCOCC1` registered a Residual contractile activity of 89%. In addition, the Residual insulin secretion in assay [2] came to 93.5%.

As for `CCCNC1=NS(=O)(=O)c2cnccc2N1`, in assay [1], the Residual contractile activity is given as 88%.

On to `CC(C)C(C)NC1=NS(=O)(=O)c2cc(Cl)ccc2N1` (stereo not given), for which the Residual contractile activity entry in [3] is on record as “maximal vasorelaxant activity was observed at 500 uM”. Moreover, the ED50 in assay [7] worked out at 32 µM. In assay [2], this compound gave a Residual insulin secretion of 11%.
